Published values of several laboratories.
Each line is one published result; the experiments were not run side by side.

CCc1nc2nc(C)cc(Nc3cccc(Cl)c3)n2n1 — solubility (nephelometry; aqueous buffer; pH 6.5): 170 to 350 µM
O=C(Nc1cc(F)c(F)c(F)c1)c1ccc(F)c(S(=O)(=O)NCc2cccc(B(O)O)c2)c1 — solubility (aqueous buffer; pH 7): 329 µg/mL
FC(F)(F)c1ccc2c(c1)nc(N1CCNCC1)n2Cc1ccccc1 — solubility (shake flask; aqueous buffer; 20 h; pH 6.5; 25 °C): 200 µM
O=C(Nc1c(F)cccc1C(=O)O)c1ccc(-c2ccccc2)cc1 — solubility (shake flask; aqueous buffer; 24 h; pH 6.5; 25 °C): 80 µM
O=C(O)Cc1ccccc1Nc1c(Cl)cccc1Cl — solubility (PBS; pH 7.4): 1940 µg/mL
OCc1n(Cc2ccc3ccccc3c2)cc[n+]1Cc1ccc2ccccc2c1.[Br-] — solubility (water): < 500 µg/mL
CCCCCCCCO — solubility (PBS; 48 h; pH 7.4; 25 °C): 6000 µM
Cc1cc(Nc2ccc(S(F)(F)(F)(F)F)cc2)n2nc(C(C)(F)F)nc2n1 — solubility (nephelometry; aqueous buffer; pH 6.5): 30 to 60 µM
NC1CCN(c2nccc3[nH]c(-c4cccc(OC(F)(F)F)c4)nc23)CC1 — solubility (shake flask; aqueous buffer; pH 6.5): > 200 µM
COc1cc(F)c(S(=O)(=O)N2CCN(S(=O)(=O)c3cccc(N)c3)CC2)c(F)c1 — solubility (aqueous buffer): < 0.4 µg/mL
CNc1nc2ccccc2n2c(-c3cccc(OC)c3)cnc12 — solubility (HPLC; ethanol): 500 µg/mL
CC#Cc1cncc(-c2ccc3c(c2)[C@@]2(N=C(C)C(N)=N2)[C@]2(CC[C@H](OC)CC2)C3)c1 — solubility (simulated gastric fluid; 25 °C; acidic): > 10000 µg/mL
CC(C)C[C@H](NC(=O)[C@H](CCc1ccccc1)NC(=O)CN1CCOCC1)C(=O)N[C@@H](Cc1ccccc1)C(=O)N[C@@H](CC(C)C)C(=O)[C@@]1(C)CO1 — solubility (PBS; 24 h; pH 7.4; 37 °C): 1.56 µM
CC[C@H](C)[C@H](NC(=O)[C@H](Cc1ccccc1)NC(=O)[C@H](Cc1ccc(O)cc1)NC(=O)[C@@H]1CCCN1C(=O)[C@@H](N)Cc1ccc(O)cc1)C(=O)N1CCC[C@H]1C(=O)N[C@H](CCCCN)C(=O)NCC(=O)N[C@H](CCCCN)C(=O)NCC(=O)N[C@@H](CCC(=O)O)C(=O)N[C@H](C(=O)N[C@@H](CC(N)=O)C(=O)N[C@@H](CC(C)C)[C@@H](O)CC(=O)N[C@H](C(=O)N[C@@H](C)C(=O)N[C@@H](CCC(=O)O)C(=O)N1CCC[C@@H]1C(=O)N[C@@H](CCCCNC(=O)CCC(=O)O[C@H]1CC[C@@]2(C)C(=CC[C@H]3[C@@H]4CC[C@H]([C@H](C)CCCC(C)C)[C@@]4(C)CC[C@@H]32)C1)C(N)=O)C(C)C)C(C)C — solubility (aqueous buffer; pH 6.5): > 718 µg/mL
Brc1cccc(Nc2nc(NCc3ccccc3)c3ccccc3n2)c1 — solubility (aqueous buffer; pH 6.2): 0.01 µg/mL
O=C(Nc1c2c(cc3c1CCC3)CCC2)NS(=O)(=O)/C=C/c1nccs1 — solubility (simulated gastric fluid; 24 h; 37 °C; acidic): < 5 µg/mL
CN1CCN([C@H]2CC[C@H](Nc3nccc4[nH]c(-c5cc(F)cc(F)c5)nc34)CC2)CC1 — solubility (shake flask; aqueous buffer; pH 6.5): > 200 µM
N=C(N)N1CC=C(c2coc(C(=O)Nc3ccc(C4=CCN(C(=N)N)CC4)c(F)c3)c2)CC1 — solubility (shake flask; aqueous buffer; pH 7.4): 58 µg/mL
COC(=O)Nc1nc2cc(C(=O)c3ccc(F)cc3)ccc2[nH]1 — solubility (water; 24 h): < 1 µg/mL
Cc1ccc(S(=O)(=O)NCc2ccc(C(=O)NCCN(Cc3ccccc3)C(C)C)cc2)cc1 — solubility (aqueous buffer; pH 5): 0.47 µg/mL
CS(=O)(=O)c1ccc2c(c1)nc(C1CCNCC1)n2Cc1ccccc1.Cl — solubility (shake flask; aqueous buffer; 20 h; pH 6.5; 25 °C): 200 µM
Cc1c(F)cccc1Nc1nc(NCc2ccccc2)c2ccccc2n1 — solubility (aqueous buffer; pH 6.2): 0.05 µg/mL
Cc1cc(Nc2ccc(S(F)(F)(F)(F)F)cc2)n2nc(C(F)(F)F)nc2n1 — solubility (nephelometry; aqueous buffer; pH 6.5): 30 to 60 µM
Cc1nnc(CCCCCN)nn1.Cl — solubility (water): > 500000 µM
CC(C)CC(=O)N1CCC[C@H](COc2cccc3c2C(N)=NS(=O)(=O)[N-]3)C1.[Na+] — solubility (water): 235000 µM
CCOc1ccc2cc(-c3nn(C4CCC4)c(N)c3C(N)=O)cnc2c1 — solubility (PBS; pH 6.5; 25 °C): 10.9 µM
COc1ccc(Nc2nc(NCc3ccccc3)c3ccccc3n2)cc1F — solubility (aqueous buffer; pH 6.2): 0.03 µg/mL
COc1ccc2cc(-c3nn(C(C)(C)C)c(N)c3C(N)=O)cnc2c1 — solubility (PBS; pH 6.5; 25 °C): > 100 µM
O=C(/C=C/c1ccc(CN(CCO)CCc2c[nH]c3ccccc23)cc1)NO — solubility (simulated gastric fluid; 48 h; pH 2; 25 °C; acidic): 4100 µg/mL
NCCNc1nc2cc(Cl)ccc2n1Cc1ccccc1 — solubility (shake flask; aqueous buffer; 20 h; pH 6.5; 25 °C): ≥ 200 µM
COc1cccc(OC)c1-c1nc(C(=O)N[C@@H](CC(C)C)C(=O)O)cn1-c1cccc2ccccc12 — solubility (aqueous buffer; pH 6.2): > 145 µg/mL
c1ccc(CNc2nc(N3CCNc4ccccc43)nc3ccccc23)cc1 — solubility (aqueous buffer; pH 5): > 36 µg/mL
CSC[C@H]1O[C@@H](n2cnc3c(N)ncnc32)[C@H](O)[C@@H]1O — solubility (PBS): 110 µM
O=C(Nc1ccc(S(=O)(=O)N2CCC(Cl)CC2)cc1)c1ccc([N+](=O)[O-])o1 — solubility (aqueous buffer; pH 5): 3.8 µg/mL
CN(C)CCCN1c2ccccc2Sc2ccc(Cl)cc21 — solubility (FaSSIF; 24 h; pH 7.4; 37 °C): 810 µg/mL
Cc1ccc(Nc2nc(NCc3ccccc3)c3ccccc3n2)cc1F — solubility (aqueous buffer; pH 7.4): 0.05 µg/mL
CCOC(=O)c1ccc(N)cc1 — solubility (PBS; pH 7.4): 890 µg/mL
CCCOc1ccc2cc(-c3nn(C(C)(C)C)c(N)c3C(N)=O)cnc2c1 — solubility (PBS; pH 6.5; 25 °C): 12.7 µM
COc1c(Cl)cccc1Nc1nc(NCc2ccccc2)c2ccccc2n1 — solubility (aqueous buffer; pH 7.4): 0.06 µg/mL
N=C(N)NCc1ccc(NC(=O)c2ccc(C(=O)Nc3ccc(C4=CCN(C(=N)N)CC4)cc3)cn2)cc1 — solubility (shake flask; aqueous buffer; pH 7.4): 4.5 µg/mL
Cc1ccc(F)cc1Nc1nc(NCc2ccccc2)c2ccccc2n1 — solubility (aqueous buffer; pH 5): 5.6 µg/mL
CCOc1ccc2cc(-c3nn(C4CCCC4)c(N)c3C(N)=O)cnc2c1 — solubility (PBS; pH 6.5; 25 °C): 98.7 µM
COc1cc(/C=C/C(=O)CC(=O)/C=C/c2ccc(O)c(OC)c2)ccc1O — solubility (absorbance; water): 0.56 µg/mL
CC(C)N1CCN(Cc2cnc(-c3cc(-c4cccc5[nH]ccc45)cc4[nH]ncc34)o2)CC1 — solubility (aqueous buffer; pH 10): 1 µg/mL
Fc1ccc(-c2nc3c(N4CCCN(CC5CC5)CC4)nccc3[nH]2)cc1F — solubility (shake flask; aqueous buffer; pH 6.5): > 200 µM
COc1cccc(OC)c1-c1cc(C(=O)N[C@@H](CC(C)C)C(=O)O)nn1-c1ccnc2cc(Cl)ccc12 — solubility (aqueous buffer; pH 7.4): > 155 µg/mL
C[C@]12CCCN1CC1=NNC(=O)c3cc(F)cc4[nH]c2c1c34 — solubility (ethanol): 49000 µg/mL
COc1cc(OC)cc(N(CCNC(C)C)c2ccc3ncc(-c4cnn(C)c4)nc3c2)c1 — solubility (aqueous buffer; pH 3.96): 23200 µg/mL
Brc1ccccc1CNc1nc(NCc2ccccc2)c2ccccc2n1 — solubility (aqueous buffer; pH 7.4): 0.14 µg/mL
O=C(c1ccccn1)N(Cc1cccs1)C1(C(=O)NC2CCCCC2)CCCCC1 — solubility (aqueous buffer; pH 5): 5.7 µg/mL
COc1c(N2CCNC(C)C2)c(F)cc2c(=O)c(C(=O)NCCCN(C)C)cn(C3CC3)c12 (racemic) — solubility (water): 72000 µM
Cc1n(Cc2ccc3ccccc3n2)c2ccccc2[n+]1Cc1ccc2ccccc2n1.[Cl-] — solubility (water): > 500 µg/mL
CCc1nc2nc(C)cc(Nc3ccc(Cl)cc3)n2n1 — solubility (nephelometry; aqueous buffer; pH 6.5): 170 to 350 µM
Cl.Clc1ccc2c(nc(N3CCNCC3)n2Cc2ccccc2)c1-c1ccncc1 — solubility (shake flask; aqueous buffer; 20 h; pH 6.5; 25 °C): 200 µM
O=C(NCCN1CCCC1)c1cc(-c2ccc(CN3CCOCC3)cc2)nc2ccc(F)cc12 — solubility (aqueous buffer; pH 7.4): 2800 µM
